Test results reported in ChEMBL document CHEMBL4689842, “EUbOPEN Chemogenomics Library wave 1” (2021).
“And” between values parts separate entries of the source, which are not always exact repeats. Equal entries are not always repeated.

Test system: U2OS
Test: Multiplex assay against U2OS
Assay type: toxicity, cell-based
Conditions: human
In short: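 Four dyes were applied at seeding to live cells: Hoechst33342, BioTracker Green Microtubule Cytoskeleton Dye, MitoTracker Red and Annexin V Alexa Fluor 680. Imaging after compound addition used a CQ1 microscope at 37°C and 5% CO2. CellPathfinder machine-learning gating then sorted cells into Hoechst high-intensity objects or normal cells, normal cells into healthy, pyknosed or fragmented nuclei, and pyknosed cells into mitotic or apoptotic, with tubulin, mitochondrial-mass and membrane-permeability phenotypes given as per cents of healthy-nucleus cells.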

[1] = 12 h, 1 µM, compound concentration 1 uM, replicate 1
[2] = 12 h, 1 µM, compound concentration 1 uM, replicate 2
[3] = 12 h, 10 µM, compound concentration 10 uM, replicate 1
[4] = 12 h, 10 µM, compound concentration 10 uM, replicate 2
[5] = 24 h, 1 µM, compound concentration 1 uM, replicate 1
[6] = 24 h, 1 µM, compound concentration 1 uM, replicate 2
[7] = 24 h, 10 µM, compound concentration 10 uM, replicate 1
[8] = 24 h, 10 µM, compound concentration 10 uM, replicate 2
[9] = 48 h, 1 µM, compound concentration 1 uM, replicate 1
[10] = 48 h, 1 µM, compound concentration 1 uM, replicate 2
[11] = 48 h, 10 µM, compound concentration 10 uM, replicate 1
[12] = 48 h, 10 µM, compound concentration 10 uM, replicate 2

SMILES: CNc1nc(NCc2ccc(NS(C)(=O)=O)cc2Cl)cc(-c2ccccn2)n1
- Population Apoptotic (%) [1]: 35%
- Population Fragmented Nuclei (%) [1]: 12%
- Population Healthy Nuclei (%) [1]: 70%
- Population Hoechst High Intensity Objects (%) [1]: 10%
- Population Membrane Permeable-Phenotype (%) [1]: 7%
- Population Mitochondria Different-Phenotype (%) [1]: 12%
- Population Mitotic Cells (%) [1]: 64%
- Population Normal (%) [1]: 89%
- Population Pyknosed Nuclei (%) [1]: 17%
- Population Tubulin-Different-Phenotype (%) [1]: 19%
- Total Cell Count [1]: 121
- Population Apoptotic (%) [2]: 33%
- Population Fragmented Nuclei (%) [2]: 11%
- Population Healthy Nuclei (%) [2]: 82%
- Population Hoechst High Intensity Objects (%) [2]: 8%
- Population Membrane Permeable-Phenotype (%) [2]: 0%
- Population Mitochondria Different-Phenotype (%) [2]: 9%
- Population Mitotic Cells (%) [2]: 66%
- Population Normal (%) [2]: 91%
- Population Pyknosed Nuclei (%) [2]: 5%
- Population Tubulin-Different-Phenotype (%) [2]: 11%
- Total Cell Count [2]: 61
- Population Apoptotic (%) [3]: 61%
- Population Fragmented Nuclei (%) [3]: 13%
- Population Healthy Nuclei (%) [3]: 75%
- Population Hoechst High Intensity Objects (%) [3]: 10%
- Population Membrane Permeable-Phenotype (%) [3]: 5%
- Population Mitochondria Different-Phenotype (%) [3]: 29%
- Population Mitotic Cells (%) [3]: 38%
- Population Normal (%) [3]: 89%
- Population Tubulin-Different-Phenotype (%) [3]: 37%
- Total Cell Count [3]: 91
- Population Apoptotic (%) [4]: 57%
- Population Fragmented Nuclei (%) [4]: 6%
- Population Healthy Nuclei (%) [4]: 81%
- Population Hoechst High Intensity Objects (%) [4]: 9%
- Population Membrane Permeable-Phenotype (%) [4]: 12%
- Population Mitochondria Different-Phenotype (%) [4]: 32%
- Population Mitotic Cells (%) [4]: 42%
- Population Normal (%) [4]: 90%
- Population Pyknosed Nuclei (%) [4]: 11%
- Population Tubulin-Different-Phenotype (%) [4]: 30%
- Total Cell Count [4]: 56
- Population Apoptotic (%) [5]: 50%
- Population Fragmented Nuclei (%) [5]: 9%
- Population Healthy Nuclei (%) [5]: 78%
- Population Hoechst High Intensity Objects (%) [5]: 8%
- Population Membrane Permeable-Phenotype (%) [5]: 3%
- Population Mitochondria Different-Phenotype (%) [5]: 17%
- Population Mitotic Cells (%) [5]: 50%
- Population Normal (%) [5]: 91%
- Population Pyknosed Nuclei (%) [5]: 11%
- Population Tubulin-Different-Phenotype (%) [5]: 19%
- Total Cell Count [5]: 125
- Population Apoptotic (%) [6]: 25%
- Population Fragmented Nuclei (%) [6]: 8%
- Population Healthy Nuclei (%) [6]: 85%
- Population Hoechst High Intensity Objects (%) [6]: 1%
- Population Membrane Permeable-Phenotype (%) [6]: 0%
- Population Mitochondria Different-Phenotype (%) [6]: 11%
- Population Mitotic Cells (%) [6]: 75%
- Population Normal (%) [6]: 98%
- Population Pyknosed Nuclei (%) [6]: 5%
- Population Tubulin-Different-Phenotype (%) [6]: 11%
- Total Cell Count [6]: 67
- Population Apoptotic (%) [7]: 52%
- Population Fragmented Nuclei (%) [7]: 18%
- Population Healthy Nuclei (%) [7]: 67%
- Population Hoechst High Intensity Objects (%) [7]: 8%
- Population Membrane Permeable-Phenotype (%) [7]: 6%
- Population Mitochondria Different-Phenotype (%) [7]: 23%
- Population Mitotic Cells (%) [7]: 47%
- Population Normal (%) [7]: 91%
- Population Pyknosed Nuclei (%) [7]: 14%
- Population Tubulin-Different-Phenotype (%) [7]: 29%
- Total Cell Count [7]: 113
- Population Apoptotic (%) [8]: 50%
- Population Fragmented Nuclei (%) [8]: 20%
- Population Healthy Nuclei (%) [8]: 66%
- Population Hoechst High Intensity Objects (%) [8]: 10%
- Population Membrane Permeable-Phenotype (%) [8]: 4%
- Population Mitochondria Different-Phenotype (%) [8]: 26%
- Population Mitotic Cells (%) [8]: 50%
- Population Normal (%) [8]: 89%
- Population Pyknosed Nuclei (%) [8]: 12%
- Population Tubulin-Different-Phenotype (%) [8]: 17%
- Total Cell Count [8]: 71
- Population Apoptotic (%) [9]: 41%
- Population Fragmented Nuclei (%) [9]: 12%
- Population Healthy Nuclei (%) [9]: 76%
- Population Hoechst High Intensity Objects (%) [9]: 7%
- Population Membrane Permeable-Phenotype (%) [9]: 0%
- Population Mitochondria Different-Phenotype (%) [9]: 21%
- Population Mitotic Cells (%) [9]: 58%
- Population Normal (%) [9]: 92%
- Population Pyknosed Nuclei (%) [9]: 11%
- Population Tubulin-Different-Phenotype (%) [9]: 21%
- Total Cell Count [9]: 114
- Population Apoptotic (%) [10]: 0%
- Population Fragmented Nuclei (%) [10]: 6%
- Population Healthy Nuclei (%) [10]: 90%
- Population Hoechst High Intensity Objects (%) [10]: 3%
- Population Membrane Permeable-Phenotype (%) [10]: 2%
- Population Mitochondria Different-Phenotype (%) [10]: 19%
- Population Mitotic Cells (%) [10]: 100%
- Population Normal (%) [10]: 96%
- Population Pyknosed Nuclei (%) [10]: 3%
- Population Tubulin-Different-Phenotype (%) [10]: 15%
- Total Cell Count [10]: 71
- Population Apoptotic (%) [11]: 64%
- Population Healthy Nuclei (%) [11]: 53%
- Population Hoechst High Intensity Objects (%) [11]: 8%
- Population Membrane Permeable-Phenotype (%) [11]: 7%
- Population Mitochondria Different-Phenotype (%) [11]: 28%
- Population Mitotic Cells (%) [11]: 35%
- Population Normal (%) [11]: 91%
- Population Pyknosed Nuclei (%) [11]: 25%
- Population Tubulin-Different-Phenotype (%) [11]: 10%
- Total Cell Count [11]: 165
- Population Apoptotic (%) [12]: 44%
- Population Fragmented Nuclei (%) [12]: 21%
- Population Healthy Nuclei (%) [12]: 51%
- Population Hoechst High Intensity Objects (%) [12]: 13%
- Population Membrane Permeable-Phenotype (%) [12]: 20%
- Population Mitochondria Different-Phenotype (%) [12]: 41%
- Population Mitotic Cells (%) [12]: 55%
- Population Normal (%) [12]: 86%
- Population Pyknosed Nuclei (%) [12]: 27%
- Population Tubulin-Different-Phenotype (%) [12]: 23%
- Total Cell Count [12]: 124

SMILES: COc1ccc(Oc2cc(NCCC(F)(F)F)c3ncc(-c4ccc(C(=O)NC5CC5)c(C)c4)n3n2)c(F)c1F [BAY-1217389]
- Population Apoptotic (%) [3]: 40% and 58%
- Population Fragmented Nuclei (%) [3]: 9% and 11%
- Population Healthy Nuclei (%) [3]: 83% and 73%
- Population Hoechst High Intensity Objects (%) [3]: 4%
- Population Membrane Permeable-Phenotype (%) [3]: 66% and 23%
- Population Mitotic Cells (%) [3]: 60% and 41%
- Population Normal (%) [3]: 95%
- Population Pyknosed Nuclei (%) [3]: 7% and 15%
- Population Tubulin-Different-Phenotype (%) [3]: 97% and 100%
- Total Cell Count [3]: 148 and 164
- Population Apoptotic (%) [4]: 60% and 55%
- Population Fragmented Nuclei (%) [4]: 19%
- Population Healthy Nuclei (%) [4]: 85% and 59%
- Population Hoechst High Intensity Objects (%) [4]: 17% and 11%
- Population Membrane Permeable-Phenotype (%) [4]: 53% and 63%
- Population Mitotic Cells (%) [4]: 40% and 45%
- Population Normal (%) [4]: 82% and 88%
- Population Tubulin-Different-Phenotype (%) [4]: 88%
- Total Cell Count [4]: 114 and 108
- Population Apoptotic (%) [7]: 52% and 69%
- Population Fragmented Nuclei (%) [7]: 10% and 14%
- Population Healthy Nuclei (%) [7]: 77% and 65%
- Population Hoechst High Intensity Objects (%) [7]: 5% and 2%
- Population Membrane Permeable-Phenotype (%) [7]: 38% and 41%
- Population Mitochondria Different-Phenotype (%) [7]: 44% and 83%
- Population Mitotic Cells (%) [7]: 47% and 30%
- Population Normal (%) [7]: 94% and 97%
- Population Pyknosed Nuclei (%) [7]: 11% and 20%
- Population Tubulin-Different-Phenotype (%) [7]: 92% and 99%
- Total Cell Count [7]: 154 and 167
- Population Apoptotic (%) [8]: 50% and 60%
- Population Fragmented Nuclei (%) [8]: 13%
- Population Healthy Nuclei (%) [8]: 75% and 54%
- Population Hoechst High Intensity Objects (%) [8]: 10% and 13%
- Population Membrane Permeable-Phenotype (%) [8]: 39% and 78%
- Population Mitochondria Different-Phenotype (%) [8]: 59% and 95%
- Population Mitotic Cells (%) [8]: 50% and 39%
- Population Normal (%) [8]: 89% and 86%
- Population Pyknosed Nuclei (%) [8]: 14% and 32%
- Population Tubulin-Different-Phenotype (%) [8]: 87% and 100%
- Total Cell Count [8]: 110 and 101
